PMC3517065 (ChemMedChem, 2012)

System: HIV-1 in permissive cells (MT-4)
Test: not given
Details: which do not express A3G; cited from earlier work

SMILES	inhibition of HIV-1 replication in permissive cells
COc1ccccc1NC(=O)c1ccccc1Sc1ccc([N+](=O)[O-])cc1 [5a (RN18), N-(2-Methoxyphenyl)-2-((4-nitrophenyl)thio)benzamide]	not in permissive cells

System: not listed separately
Test: MTT-based cell viability assay
Details: human, HeLa cells
Method in brief: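 HeLa cells harvested in log phase, seeded at 1×10^3 per well in DMEM with 10% FBS, kept at 37 °C with 5% CO2. Test compound added 24 h after seeding from 10× stocks in DMEM; controls were DMEM alone and medium with DMSO (final 1%). At 72 h, MTT (2 mg mL−1 in PBS) added for 4 h; formazan dissolved in DMSO, A550 read. Value is the concentration reducing absorbance to 50% of control.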

SMILES	CC50 at 72 h
O=C(Nc1ccccc1CO)c1ccccc1Oc1ccc([N+](=O)[O-])cc1 [18e, N-(2-(hydroxymethyl)phenyl)-2-(4-nitrophenoxy)benzamide]	25 µM
COc1ccccc1C(=O)Nc1ccccc1Oc1ccc(N(C)C)cc1 [30k, N-(2-(4-(Dimethylamino)phenoxy)phenyl)-2-methoxybenzamide]	> 100 µM
COc1ccccc1NC(=O)c1ccccc1Oc1ccc(N)cc1 [19a, 2-(4-Aminophenoxy)-N-(2-methoxyphenyl)benzamide]	> 100 µM
CC(C)(C)OC(=O)N1CCN(C(=O)c2ccccc2Sc2ccc([N+](=O)[O-])cc2)CC1 [15h, tert-Butyl 4-(2-((4-nitrophenyl)thio)benzoyl)piperazine-1-carboxylate]	70 µM
COc1ccccc1C(=O)Nc1ccccc1OCc1ccc([N+](=O)[O-])cc1 [40k, N-(2-(4-Nitrobenzyloxy)phenyl)-2-methoxybenzamide]	> 100 µM
COc1ccccc1C(=O)Nc1ccccc1Sc1ccc([N+](=O)[O-])cc1 [5c, N-(2-(4-Nitrophenylthio)phenyl)-2-methoxybenzamide]	> 100 µM
COc1ccccc1S(=O)(=O)Nc1ccccc1Sc1ccc([N+](=O)[O-])cc1 [5e, 2-Methoxy-N-(2-(4-nitrophenylthio)phenyl)benzenesulfonamide]	> 100 µM
COc1ccccc1C(=O)Nc1ccccc1Oc1ccc(OC(C)=O)cc1 [32k, 4-(2-(2-Methoxybenzamido)phenoxy)phenyl acetate]	> 100 µM
COc1ccccc1NC(=O)c1ccccc1OCc1ccc([N+](=O)[O-])cc1 [40j, N-(2-Methoxyphenyl)-2-((4-nitrobenzyl)oxy)benzamide]	> 100 µM
COc1ccccc1NC(=O)c1ccccc1Oc1ccc2c(c1)OCO2 [23h, 2-(Benzo[d][1,3]dioxol-5-yloxy)-N-(2-methoxyphenyl)benzamide]	> 100 µM
O=C(Nc1ccccc1CO)c1ccccc1Sc1ccc([N+](=O)[O-])cc1 [15e, N-(2-(Hydroxymethyl)phenyl)-2-((4-nitrophenyl)thio)benzamide]	> 100 µM
COc1ccccc1NC(=O)c1ccccc1Sc1ccc(N)cc1 [6a, 2-((4-Aminophenyl)thio)-N-(2-methoxyphenyl)benzamide]	> 100 µM
COc1ccccc1NC(=O)c1ccccc1Oc1ccc([N+](=O)[O-])cc1 [18a, N-(2-Methoxyphenyl)-2-(4-nitrophenoxy)benzamide]	15 µM
O=C(Cc1ccccc1F)Nc1ccccc1Sc1ccc([N+](=O)[O-])cc1 [5g, 2-(2-Fluorophenyl)-N-(2-((4-nitrophenyl)thio)phenyl)acetamide]	> 100 µM
COc1ccccc1NS(=O)(=O)c1ccccc1Sc1ccc([N+](=O)[O-])cc1 [5d, N-(2-Methoxyphenyl)-2-((4-nitrophenyl)thio)benzenesulfonamide]	> 100 µM
COc1ccccc1C(=O)Nc1ccccc1Oc1ccc([N+](=O)[O-])cc1 [29k, 2-Methoxy-N-(2-(4-nitrophenoxy)phenyl)benzamide]	> 100 µM
COc1ccccc1C(=O)Nc1ccccc1Sc1ccc(N)cc1 [6c, N-(2-(4-Aminophenylthio)phenyl)-2-methoxybenzamide]	60 µM
COc1ccccc1S(=O)(=O)Nc1ccccc1Sc1ccc(N)cc1 [6e, N-(2-(4-aminophenylthio)phenyl)-2-methoxybenzenesulfonamide]	65 µM
COc1ccccc1CC(=O)Nc1ccccc1Sc1ccc([N+](=O)[O-])cc1 [5f, 2-(2-Methoxyphenyl)-N-(2-((4-nitrophenyl)thio)phenyl)acetamide]	> 100 µM
O=C(Nc1cccc(CO)c1)c1ccccc1Sc1ccc([N+](=O)[O-])cc1 [15f, N-(3-(Hydroxymethyl)phenyl)-2-((4-nitrophenyl)thio)benzamide]	> 100 µM
COC(=O)c1ccc(Oc2ccccc2NC(=O)c2ccccc2OC)cc1 [33k, Methyl 4-(2-(2-methoxybenzamido)phenoxy)benzoate]	> 100 µM
COc1ccccc1NC(=O)c1ccccc1Sc1ccccc1 [4a, N-(2-Methoxyphenyl)-2-(phenylthio)benzamide]	> 100 µM
COc1ccccc1NC(=O)c1ccccc1OCc1cccc([N+](=O)[O-])c1 [41j, N-(2-Methoxyphenyl)-2-((3-nitrobenzyl)oxy)benzamide]	> 100 µM
COc1ccc(Oc2ccccc2NC(=O)c2ccccc2OC)cc1 [31k, 2-Methoxy-N-(2-(4-methoxyphenoxy)phenyl)benzamide]	> 100 µM
COc1ccccc1NC(=O)c1ccccc1Sc1ccc([N+](=O)[O-])cc1 [5a (RN18), N-(2-Methoxyphenyl)-2-((4-nitrophenyl)thio)benzamide]	> 100 µM
COc1ccccc1NC(=O)c1ccccc1Sc1ccc([N+](=O)[O-])cc1Cl [16a, 2-(2-Chloro-4-nitrophenylthio)-N-(2-methoxyphenyl)benzamide]	50 µM
COC(=O)c1ccc(COc2ccccc2NC(=O)c2ccccc2OC)cc1 [45k, Methyl 4-((2-(2-methoxybenzamido)phenoxy)methyl)benzoate]	> 100 µM
COc1ccc(COc2ccccc2C(=O)Nc2ccccc2OC)cc1 [43j, 2-(4-methoxybenzyloxy)-N-(2-methoxyphenyl)benzamide]	> 100 µM
O=C(Nc1ccc2c(c1)OCO2)c1ccccc1Sc1ccc([N+](=O)[O-])cc1Cl [16d, N-(Benzo[d][1,3]dioxol-5-yl)-2-((2-chloro-4-nitrophenyl)thio)benzamide]	> 100 µM
COc1ccccc1NS(=O)(=O)c1ccccc1Sc1ccc(N)cc1 [6d, 2-((4-Aminophenyl)thio)-N-(2-methoxyphenyl)benzenesulfonamide]	> 100 µM
